{
  "source": "ChEMBL document CHEMBL1129795",
  "about": "“2-Azetidinone cholesterol absorption inhibitors: structure-activity relationships on the heterocyclic nucleus” (1996)",
  "key": {"[1]": {"test_system": "Cricetinae gen. sp.", "assay": "In vivo for cholesterol absorption inhibitory activity using 7-day cholesterol-fed hamster model (expressed as percent change in cholesteryl esters at 50 mg/kg/day)", "type": "functional, Cricetulus griseus", "in_short": "(§1)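 Hamsters were fed a high-cholesterol diet for 7 days and gavaged once daily with compound in 0.2 mL corn oil. On the last day, animals were sacrificed and hepatic and serum lipids were determined. Results are given as percent change in hepatic cholesteryl ester or serum cholesterol concentration versus diet-fed controls gavaged with corn oil without drug.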"}, "[2]": {"test_system": "Cricetinae gen. sp.", "assay": "In vivo cholesterol absorption inhibitory activity using 7-day cholesterol-fed hamster model (expressed as percent change in serum cholesterol at 50 mg/kg/day)", "type": "functional, Cricetulus griseus", "in_short": "as §1"}},
  "data": [
    {"smiles": "COc1ccc([C@@H]2[C@@H](CCCc3ccccc3)C(=O)N2C(=O)c2ccccc2)cc1", "values": [
      {"measurement": "Change", "setting": "[1]", "value": 16, "unit": "%"},
      {"measurement": "Change", "setting": "[2]", "value": 0, "unit": "%"}
    ]},
    {"smiles": "C=CCOc1ccc(N2C(=O)[C@H](CCCc3ccccc3)[C@H]2c2ccc(OC)cc2)cc1", "values": [
      {"measurement": "Change", "setting": "[1]", "value": -90, "unit": "%"},
      {"measurement": "Change", "setting": "[2]", "value": -44, "unit": "%"}
    ]},
    {"smiles": "COc1ccc(N2C(=O)[C@H](CCCc3ccccc3)[C@H]2c2ccc(OC(C)(C)C)cc2)cc1", "values": [
      {"measurement": "Change", "setting": "[1]", "value": -80, "unit": "%"},
      {"measurement": "Change", "setting": "[2]", "value": -26, "unit": "%"}
    ]},
    {"smiles": "COc1ccc([C@@H]2[C@H](CCc3ccccc3)C(=O)N2c2ccc(OC)cc2)cc1", "values": [
      {"measurement": "Change", "setting": "[1]", "value": -19, "unit": "%"},
      {"measurement": "Change", "setting": "[2]", "value": 0, "unit": "%"}
    ]},
    {"smiles": "COc1ccc([C@H]2N(c3ccccc3)C(=O)[C@@]2(F)CCCc2ccccc2)cc1", "values": [
      {"measurement": "Change", "setting": "[1]", "value": -94, "unit": "%"},
      {"measurement": "Change", "setting": "[2]", "value": -30, "unit": "%"}
    ]},
    {"smiles": "COc1ccc([C@@H]2[C@@H](CCCc3ccccc3)C(=S)N2c2ccc(OC)cc2)cc1", "values": [
      {"measurement": "Change", "setting": "[1]", "value": -23, "unit": "%"},
      {"measurement": "Change", "setting": "[2]", "value": 0, "unit": "%"}
    ]},
    {"smiles": "COc1ccc([C@@H]2[C@@H](CCCc3ccccc3)C(=O)N2c2ccc3c(c2)OCO3)cc1", "values": [
      {"measurement": "Change", "setting": "[1]", "value": -52, "unit": "%"},
      {"measurement": "Change", "setting": "[2]", "value": -19, "unit": "%"}
    ]},
    {"smiles": "CC[C@@]1(CCCc2ccccc2)C(=O)N(c2ccc(OC)cc2)[C@@H]1c1ccc(OC)cc1", "values": [
      {"measurement": "Change", "setting": "[1]", "value": 0, "unit": "%"},
      {"measurement": "Change", "setting": "[2]", "value": 0, "unit": "%"}
    ]},
    {"smiles": "COc1ccc([C@@H]2[C@@H](CCCc3ccccc3)C(=O)N2c2ccc(S(C)(=O)=O)cc2)cc1", "values": [
      {"measurement": "Change", "setting": "[1]", "value": -39, "unit": "%"},
      {"measurement": "Change", "setting": "[2]", "value": 0, "unit": "%"}
    ]},
    {"smiles": "COc1ccc([C@H]2N(c3ccc(OC)cc3)C(=O)C2(c2ccccc2)c2ccccc2)cc1", "values": [
      {"measurement": "Change", "setting": "[1]", "value": 0, "unit": "%"},
      {"measurement": "Change", "setting": "[2]", "value": 0, "unit": "%"}
    ]},
    {"smiles": "COc1ccc(N2C(=O)C(CCCc3ccccc3)[C@]2(c2ccc(OC)cc2)C(F)(F)F)cc1", "note": "(stereo not given in full)", "values": [
      {"measurement": "Change", "setting": "[1]", "value": -11, "unit": "%"},
      {"measurement": "Change", "setting": "[2]", "value": 0, "unit": "%"}
    ]},
    {"smiles": "CC[C@]1(CCCc2ccccc2)C(=O)N(c2ccc(OC)cc2)[C@@H]1c1ccccc1", "values": [
      {"measurement": "Change", "setting": "[1]", "value": -29, "unit": "%"},
      {"measurement": "Change", "setting": "[2]", "value": -12, "unit": "%"}
    ]},
    {"smiles": "COc1ccc([C@@H]2[C@@H](CCCc3ccccc3)C(=O)N2c2ccc(C(C)=O)cc2)cc1", "values": [
      {"measurement": "Change", "setting": "[1]", "value": -90, "unit": "%"},
      {"measurement": "Change", "setting": "[2]", "value": -40, "unit": "%"}
    ]},
    {"smiles": "COc1ccc([C@@H]2[C@@H](CCCc3ccccc3)C(=O)N2c2ccc(OC(F)(F)F)cc2)cc1", "values": [
      {"measurement": "Change", "setting": "[1]", "value": -85, "unit": "%"},
      {"measurement": "Change", "setting": "[2]", "value": -34, "unit": "%"}
    ]},
    {"smiles": "CCN1C(=O)[C@H](CCCc2ccccc2)[C@H]1c1ccc(OC)cc1", "values": [
      {"measurement": "Change", "setting": "[1]", "value": -21, "unit": "%"},
      {"measurement": "Change", "setting": "[2]", "value": -13, "unit": "%"}
    ]},
    {"smiles": "COc1ccc(N2C(=O)[C@H](CCCc3ccccc3)[C@H]2c2ccc(N(C)C)cc2)cc1", "values": [
      {"measurement": "Change", "setting": "[1]", "value": -60, "unit": "%"},
      {"measurement": "Change", "setting": "[2]", "value": -29, "unit": "%"}
    ]},
    {"smiles": "COc1ccc([C@@H]2[C@@H](CCCc3ccccc3)C(=O)N2C2CCCCC2)cc1", "values": [
      {"measurement": "Change", "setting": "[1]", "value": 0, "unit": "%"},
      {"measurement": "Change", "setting": "[2]", "value": 0, "unit": "%"}
    ]},
    {"smiles": "COc1ccc(N2C(=O)[C@H](CCCc3ccccc3)[C@H]2c2ccc(F)cc2)cc1", "values": [
      {"measurement": "Change", "setting": "[1]", "value": 12, "unit": "%"},
      {"measurement": "Change", "setting": "[2]", "value": 0, "unit": "%"}
    ]},
    {"smiles": "COc1ccc([C@@H]2[C@@H](CCCc3ccccc3)C(=O)N2c2ccccc2OC)cc1", "values": [
      {"measurement": "Change", "setting": "[1]", "value": -87, "unit": "%"},
      {"measurement": "Change", "setting": "[2]", "value": -49, "unit": "%"}
    ]},
    {"smiles": "COc1ccc([C@@H]2[C@@H](CCCc3ccccc3)C(=O)N2C(C)C)cc1", "values": [
      {"measurement": "Change", "setting": "[1]", "value": -30, "unit": "%"},
      {"measurement": "Change", "setting": "[2]", "value": -16, "unit": "%"}
    ]},
    {"smiles": "COc1ccc(N2C(=O)[C@H](CCCc3ccccc3)[C@H]2c2ccc(OCc3ccccc3)cc2)cc1", "values": [
      {"measurement": "Change", "setting": "[1]", "value": -48, "unit": "%"},
      {"measurement": "Change", "setting": "[2]", "value": -15, "unit": "%"}
    ]},
    {"smiles": "COc1ccc([C@@H]2[C@@H](CCCc3ccccc3)C(=O)N2C2CC2)cc1", "values": [
      {"measurement": "Change", "setting": "[1]", "value": -61, "unit": "%"},
      {"measurement": "Change", "setting": "[2]", "value": -20, "unit": "%"}
    ]},
    {"smiles": "CCCOc1ccc([C@@H]2[C@@H](CCCc3ccccc3)C(=O)N2c2ccc(OC)cc2)cc1", "values": [
      {"measurement": "Change", "setting": "[1]", "value": -95, "unit": "%"},
      {"measurement": "Change", "setting": "[2]", "value": -40, "unit": "%"}
    ]},
    {"smiles": "COc1ccc([C@H]2N(c3ccc(OC)cc3)C(=O)[C@@]2(C)CCCc2ccccc2)cc1", "values": [
      {"measurement": "Change", "setting": "[1]", "value": -56, "unit": "%"},
      {"measurement": "Change", "setting": "[2]", "value": 0, "unit": "%"}
    ]},
    {"smiles": "CCOc1ccc(N2C(=O)[C@H](CCCc3ccccc3)[C@H]2c2ccc(OC)cc2)cc1", "values": [
      {"measurement": "Change", "setting": "[1]", "value": -96, "unit": "%"},
      {"measurement": "Change", "setting": "[2]", "value": -57, "unit": "%"}
    ]},
    {"smiles": "CC[C@H]1C(=O)N(c2ccc(OC)cc2)[C@@H]1c1ccc(OC)cc1", "values": [
      {"measurement": "Change", "setting": "[1]", "value": 0, "unit": "%"},
      {"measurement": "Change", "setting": "[2]", "value": 0, "unit": "%"}
    ]},
    {"smiles": "COc1ccc(N2C(=O)[C@H](CCCc3ccccc3)[C@H]2c2ccc([S+](C)[O-])cc2)cc1", "note": "(stereo not given in full)", "values": [
      {"measurement": "Change", "setting": "[1]", "value": -32, "unit": "%"},
      {"measurement": "Change", "setting": "[2]", "value": -17, "unit": "%"}
    ]},
    {"smiles": "COc1ccc(N2C(=O)[C@H](CCCc3ccccc3)[C@H]2c2ccc(NS(C)(=O)=O)cc2)cc1", "values": [
      {"measurement": "Change", "setting": "[1]", "value": -46, "unit": "%"},
      {"measurement": "Change", "setting": "[2]", "value": -8, "unit": "%"}
    ]},
    {"smiles": "COc1ccc([C@@H]2[C@@H](CCCc3ccccc3)C(=O)N2c2ccc(F)cc2)cc1", "values": [
      {"measurement": "Change", "setting": "[1]", "value": -95, "unit": "%"},
      {"measurement": "Change", "setting": "[2]", "value": -38, "unit": "%"}
    ]},
    {"smiles": "COc1ccc([C@H]2N(c3ccc(OC)cc3)C(=O)[C@]2(C)CCCc2ccccc2)cc1", "values": [
      {"measurement": "Change", "setting": "[1]", "value": 21, "unit": "%"},
      {"measurement": "Change", "setting": "[2]", "value": 0, "unit": "%"}
    ]},
    {"smiles": "COc1ccc([C@@H]2[C@@H](CCCc3ccccc3)C(=O)N2c2cccc(OC)c2)cc1", "values": [
      {"measurement": "Change", "setting": "[1]", "value": -91, "unit": "%"},
      {"measurement": "Change", "setting": "[2]", "value": -38, "unit": "%"}
    ]},
    {"smiles": "COc1ccc([C@@H]2[C@@H](CCCc3ccccc3)C(=O)N2c2ccc(C)c(C)c2)cc1", "values": [
      {"measurement": "Change", "setting": "[1]", "value": -39, "unit": "%"},
      {"measurement": "Change", "setting": "[2]", "value": -21, "unit": "%"}
    ]},
    {"smiles": "COc1ccc([C@@H]2[C@@H](CCCc3ccccc3)C(=O)N2c2ccccc2)cc1", "values": [
      {"measurement": "Change", "setting": "[1]", "value": -95, "unit": "%"},
      {"measurement": "Change", "setting": "[2]", "value": -49, "unit": "%"}
    ]},
    {"smiles": "COCc1ccc([C@@H]2[C@@H](CCCc3ccccc3)C(=O)N2c2ccc(OC)cc2)cc1", "values": [
      {"measurement": "Change", "setting": "[1]", "value": -56, "unit": "%"},
      {"measurement": "Change", "setting": "[2]", "value": -27, "unit": "%"}
    ]},
    {"smiles": "COc1ccc([C@@H]2[C@@H](CCCCCCc3ccccc3)C(=O)N2c2ccc(OC)cc2)cc1", "values": [
      {"measurement": "Change", "setting": "[1]", "value": -17, "unit": "%"},
      {"measurement": "Change", "setting": "[2]", "value": -19, "unit": "%"}
    ]}
  ]
}
